Values after ≈ are worked out from the molar mass of the structure shown.
Assays:
Staphylococcus aureus [1] = experiment: Antibacterial activity against methicillin-sensitive Staphylococcus aureus ATCC 6538 measured after overnight incubation by broth double-dilution method; format: functional
Procedure, shortened: (§1)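 MIC by broth double-dilution in liquid Mueller-Hinton medium. Values are reported in µg/mL.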

Staphylococcus aureus [2] = experiment: Antibacterial activity against methicillin-sensitive Staphylococcus aureus ATCC 25923 measured after overnight incubation by broth double-dilution method; format: functional; procedure, shortened: as §1
Staphylococcus aureus [3] = experiment: Antibacterial activity against methicillin-sensitive Staphylococcus aureus ATCC 29213 measured after overnight incubation by broth double-dilution method; format: functional; procedure, shortened: as §1
Staphylococcus aureus [4] = experiment: Antibacterial activity against methicillin-resistant Staphylococcus aureus ATCC 33591 measured after overnight incubation by broth double-dilution method; format: functional; procedure, shortened: as §1
Staphylococcus aureus [5] = experiment: Antibacterial activity against methicillin-resistant Staphylococcus aureus 1 measured after overnight incubation by broth double-dilution method; format: functional; procedure, shortened: as §1
Staphylococcus aureus [6] = experiment: Antibacterial activity against methicillin-resistant Staphylococcus aureus 2 measured after overnight incubation by broth double-dilution method; format: functional; procedure, shortened: as §1
Staphylococcus aureus [7] = experiment: Antibacterial activity against methicillin-resistant Staphylococcus aureus BRS3 measured after overnight incubation by broth double-dilution method; format: functional; procedure, shortened: as §1
Staphylococcus aureus [8] = experiment: Antibacterial activity against methicillin-resistant Staphylococcus aureus C1 measured after overnight incubation by broth double-dilution method; format: functional; procedure, shortened: as §1
Staphylococcus aureus [9] = experiment: Antibacterial activity against methicillin-resistant Staphylococcus aureus C2 measured after overnight incubation by broth double-dilution method; format: functional; procedure, shortened: as §1
Staphylococcus aureus [10] = experiment: Antibacterial activity against methicillin-resistant Staphylococcus aureus C7 measured after overnight incubation by broth double-dilution method; format: functional; procedure, shortened: as §1
Staphylococcus aureus [11] = experiment: Antibacterial activity against methicillin-resistant Staphylococcus aureus C14 measured after overnight incubation by broth double-dilution method; format: functional; procedure, shortened: as §1
Staphylococcus aureus [12] = experiment: Antibacterial activity against methicillin-resistant Staphylococcus aureus C16 measured after overnight incubation by broth double-dilution method; format: functional; procedure, shortened: as §1
Staphylococcus aureus [13] = experiment: Antibacterial activity against methicillin-resistant Staphylococcus aureus C19 measured after overnight incubation by broth double-dilution method; format: functional; procedure, shortened: as §1
Staphylococcus aureus [14] = experiment: Antibacterial activity against methicillin-resistant Staphylococcus aureus G1 measured after overnight incubation by broth double-dilution method; format: functional; procedure, shortened: as §1
Staphylococcus aureus [15] = experiment: Antibacterial activity against methicillin-resistant Staphylococcus aureus G6 measured after overnight incubation by broth double-dilution method; format: functional; procedure, shortened: as §1
Staphylococcus aureus [16] = experiment: Antibacterial activity against methicillin-resistant Staphylococcus aureus G12 measured after overnight incubation by broth double-dilution method; format: functional; procedure, shortened: as §1
Staphylococcus aureus [17] = experiment: Antibacterial activity against methicillin-resistant Staphylococcus aureus G14 measured after overnight incubation by broth double-dilution method; format: functional; procedure, shortened: as §1
Staphylococcus aureus [18] = experiment: Antibacterial activity against methicillin-resistant Staphylococcus aureus NRS4 measured after overnight incubation by broth double-dilution method; format: functional; procedure, shortened: as §1
Staphylococcus aureus [19] = experiment: Antibacterial activity against methicillin-resistant Staphylococcus aureus NRS51 measured after overnight incubation by broth double-dilution method; format: functional; procedure, shortened: as §1
Staphylococcus aureus [20] = experiment: Antibacterial activity against methicillin-resistant Staphylococcus aureus NRS77 measured after overnight incubation by broth double-dilution method; format: functional; procedure, shortened: as §1
Staphylococcus aureus [21] = experiment: Antibacterial activity against methicillin-resistant Staphylococcus aureus S14 measured after overnight incubation by broth double-dilution method; format: functional; procedure, shortened: as §1
Staphylococcus aureus [22] = experiment: Antibacterial activity against methicillin-resistant Staphylococcus aureus S17 measured after overnight incubation by broth double-dilution method; format: functional; procedure, shortened: as §1
Staphylococcus aureus [23] = experiment: Antibacterial activity against methicillin-resistant Staphylococcus aureus S22 measured after overnight incubation by broth double-dilution method; format: functional; procedure, shortened: as §1
Staphylococcus aureus [24] = experiment: Antibacterial activity against methicillin-resistant Staphylococcus aureus S24 measured after overnight incubation by broth double-dilution method; format: functional; procedure, shortened: as §1
Staphylococcus aureus [25] = experiment: Antibacterial activity against methicillin-resistant Staphylococcus aureus USA100 measured after overnight incubation by broth double-dilution method; format: functional; procedure, shortened: as §1
Staphylococcus aureus [26] = experiment: Antibacterial activity against methicillin-resistant Staphylococcus aureus USA200 measured after overnight incubation by broth double-dilution method; format: functional; procedure, shortened: as §1
Staphylococcus aureus [27] = experiment: Antibacterial activity against methicillin-resistant Staphylococcus aureus USA300 measured after overnight incubation by broth double-dilution method; format: functional; procedure, shortened: as §1
Staphylococcus aureus [28] = experiment: Antibacterial activity against methicillin-resistant Staphylococcus aureus USA600 measured after overnight incubation by broth double-dilution method; format: functional; procedure, shortened: as §1
[29] = system: Staphylococcus epidermidis; experiment: Antibacterial activity against Staphylococcus epidermidis ATCC 35984 measured after overnight incubation by broth double-dilution method; format: functional; conditions: RP62A
Procedure, shortened: (§2)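 MIC by broth double-dilution in Mueller-Hinton medium. Re-testing at the time-kill inoculum used 1×10^6 CFU/mL.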

Enterococcus faecalis [30] = experiment: Antibacterial activity against Enterococcus faecalis ATCC 29212 measured after overnight incubation by broth double-dilution method; format: functional; procedure, shortened: as §2
Enterococcus faecalis [31] = experiment: Antibacterial activity against Enterococcus faecalis ATCC 49533 measured after overnight incubation by broth double-dilution method; format: functional; procedure, shortened: as §2
Enterococcus faecium = experiment: Antibacterial activity against Enterococcus faecium BM4105-RF measured after overnight incubation by broth double-dilution method; format: functional; procedure, shortened: as §1
Enterococcus = experiment: Antibacterial activity against Vancomycin-resistant Enterococcus measured after overnight incubation by broth double-dilution method; format: functional; procedure, shortened: as §1
Listeria monocytogenes = experiment: Antibacterial activity against Listeria monocytogenes ATCC 19115 measured after overnight incubation by broth double-dilution method; format: functional; procedure, shortened: as §2
[32] = system: Mycolicibacterium smegmatis; experiment: Antibacterial activity against Mycobacterium smegmatis MC2-155 measured after overnight incubation by broth double-dilution method; format: functional; conditions: str. MC2 155; procedure, shortened: as §1
Staphylococcus aureus [33] = experiment: Antibiofilm activity against methicillin-sensitive Staphylococcus aureus ATCC 6538 assessed as reduction of biofilm at […] measured after 24 hrs by crystal violet staining based method relative to control; format: functional; set-up: scale not given: the % may be the effect or the level left
[34] = system: Staphylococcus epidermidis; experiment: Antibiofilm activity against Staphylococcus epidermidis ATCC 35984 assessed as reduction of biofilm at […] ug/ml measured after 24 hrs by crystal violet staining based method relative to control; format: functional, RP62A; set-up: scale not given: the % may be the effect or the level left
[35] = Cytotoxicity against HEK293 cells assessed as cell death at […] measured after 24 hrs by resazurin dye-based fluorescence analysis relative to untreated control; format: toxicity; conditions: human, hek293, 24 h

COc1cc(OC)cc(-n2sc3ccccc3c2=O)c1
MIC (Staphylococcus aureus [1]): 1 µg/mL (≈ 3.48 µM)
MIC (Staphylococcus aureus [2]): 0.5 µg/mL (≈ 1.74 µM)
MIC (Staphylococcus aureus [3]): ≤ 0.25 µg/mL
MIC (Staphylococcus aureus [4]): ≤ 0.25 µg/mL
MIC (Staphylococcus aureus [5]): ≤ 0.25 µg/mL
MIC (Staphylococcus aureus [6]): 1 µg/mL (≈ 3.48 µM)
MIC (Staphylococcus aureus [7]): 2 µg/mL (≈ 6.96 µM)
MIC (Staphylococcus aureus [8]): 0.5 µg/mL (≈ 1.74 µM)
MIC (Staphylococcus aureus [9]): ≤ 0.25 µg/mL
MIC (Staphylococcus aureus [10]): 0.5 µg/mL (≈ 1.74 µM)
MIC (Staphylococcus aureus [11]): 2 µg/mL (≈ 6.96 µM)
MIC (Staphylococcus aureus [12]): 2 µg/mL (≈ 6.96 µM)
MIC (Staphylococcus aureus [13]): ≤ 0.25 µg/mL
MIC (Staphylococcus aureus [14]): 1 µg/mL (≈ 3.48 µM)
MIC (Staphylococcus aureus [15]): 1 µg/mL (≈ 3.48 µM)
MIC (Staphylococcus aureus [16]): 0.5 µg/mL (≈ 1.74 µM)
MIC (Staphylococcus aureus [17]): ≤ 0.25 µg/mL
MIC (Staphylococcus aureus [18]): 2 µg/mL (≈ 6.96 µM)
MIC (Staphylococcus aureus [19]): 1 µg/mL (≈ 3.48 µM)
MIC (Staphylococcus aureus [20]): 2 µg/mL (≈ 6.96 µM)
MIC (Staphylococcus aureus [21]): ≤ 0.25 µg/mL
MIC (Staphylococcus aureus [22]): 1 µg/mL (≈ 3.48 µM)
MIC (Staphylococcus aureus [23]): 0.5 µg/mL (≈ 1.74 µM)
MIC (Staphylococcus aureus [24]): ≤ 0.25 µg/mL
MIC (Staphylococcus aureus [25]): 0.5 µg/mL (≈ 1.74 µM)
MIC (Staphylococcus aureus [26]): 0.5 µg/mL (≈ 1.74 µM)
MIC (Staphylococcus aureus [27]): ≤ 0.25 µg/mL
MIC (Staphylococcus aureus [28]): 2 µg/mL (≈ 6.96 µM)
MIC [29]: 0.25 µg/mL (≈ 0.87 µM)
MIC (Enterococcus faecalis [30]): 2 µg/mL (≈ 6.96 µM)
MIC (Enterococcus faecalis [31]): 7.8 µg/mL (≈ 27.1 µM)
MIC (Enterococcus faecium): 3.9 µg/mL (≈ 13.6 µM)
MIC (Enterococcus): 0.5 µg/mL (≈ 1.74 µM)
MIC (Listeria monocytogenes): 2 µg/mL (≈ 6.96 µM)
MIC [32]: 2 µg/mL (≈ 6.96 µM)
Activity (Staphylococcus aureus [33]): 40%
Activity [34]: 50%
Activity [35]: > 20%

O=c1c2ccccc2sn1CCc1ccccc1
MIC (Staphylococcus aureus [1]): 3.9 µg/mL (≈ 15.3 µM)
MIC (Staphylococcus aureus [2]): 1 µg/mL (≈ 3.92 µM)
MIC (Staphylococcus aureus [3]): 2 µg/mL (≈ 7.83 µM)
MIC (Staphylococcus aureus [4]): 1 µg/mL (≈ 3.92 µM)
MIC (Staphylococcus aureus [5]): 1 µg/mL (≈ 3.92 µM)
MIC (Staphylococcus aureus [6]): 1 µg/mL (≈ 3.92 µM)
MIC (Staphylococcus aureus [7]): 2 µg/mL (≈ 7.83 µM)
MIC (Staphylococcus aureus [8]): 2 µg/mL (≈ 7.83 µM)
MIC (Staphylococcus aureus [9]): 2 µg/mL (≈ 7.83 µM)
MIC (Staphylococcus aureus [10]): 2 µg/mL (≈ 7.83 µM)
MIC (Staphylococcus aureus [11]): 2 µg/mL (≈ 7.83 µM)
MIC (Staphylococcus aureus [12]): 3.9 µg/mL (≈ 15.3 µM)
MIC (Staphylococcus aureus [13]): 1 µg/mL (≈ 3.92 µM)
MIC (Staphylococcus aureus [14]): 0.5 µg/mL (≈ 1.96 µM)
MIC (Staphylococcus aureus [15]): 1 µg/mL (≈ 3.92 µM)
MIC (Staphylococcus aureus [16]): 1 µg/mL (≈ 3.92 µM)
MIC (Staphylococcus aureus [17]): 1 µg/mL (≈ 3.92 µM)
MIC (Staphylococcus aureus [18]): 2 µg/mL (≈ 7.83 µM)
MIC (Staphylococcus aureus [19]): 2 µg/mL (≈ 7.83 µM)
MIC (Staphylococcus aureus [20]): 2 µg/mL (≈ 7.83 µM)
MIC (Staphylococcus aureus [21]): 0.5 µg/mL (≈ 1.96 µM)
MIC (Staphylococcus aureus [22]): 1 µg/mL (≈ 3.92 µM)
MIC (Staphylococcus aureus [23]): 3.9 µg/mL (≈ 15.3 µM)
MIC (Staphylococcus aureus [24]): 2 µg/mL (≈ 7.83 µM)
MIC (Staphylococcus aureus [25]): 3.9 µg/mL (≈ 15.3 µM)
MIC (Staphylococcus aureus [26]): 2 µg/mL (≈ 7.83 µM)
MIC (Staphylococcus aureus [27]): 2 µg/mL (≈ 7.83 µM)
MIC (Staphylococcus aureus [28]): 3.9 µg/mL (≈ 15.3 µM)
MIC [29]: 2 µg/mL (≈ 7.83 µM)
MIC (Enterococcus faecalis [30]): > 125 µg/mL
MIC (Enterococcus faecalis [31]): > 125 µg/mL
MIC (Enterococcus faecium): > 125 µg/mL
MIC (Enterococcus): 1 µg/mL (≈ 3.92 µM)
MIC (Listeria monocytogenes): 3.9 µg/mL (≈ 15.3 µM)
MIC [32]: 2 µg/mL (≈ 7.83 µM)
Activity [35]: > 20%

O=c1c2ccccc2sn1C1CCCC1
MIC (Staphylococcus aureus [1]): 7.8 µg/mL (≈ 35.6 µM)
MIC (Staphylococcus aureus [3]): 2 µg/mL (≈ 9.12 µM)
MIC (Staphylococcus aureus [5]): 2 µg/mL (≈ 9.12 µM)
MIC (Staphylococcus aureus [8]): 3.9 µg/mL (≈ 17.8 µM)
MIC (Staphylococcus aureus [11]): 3.9 µg/mL (≈ 17.8 µM)
MIC (Staphylococcus aureus [14]): 2 µg/mL (≈ 9.12 µM)
MIC (Staphylococcus aureus [16]): 3.9 µg/mL (≈ 17.8 µM)
MIC (Staphylococcus aureus [21]): 0.5 µg/mL (≈ 2.28 µM)
MIC (Staphylococcus aureus [23]): 7.8 µg/mL (≈ 35.6 µM)
MIC (Staphylococcus aureus [28]): 7.8 µg/mL (≈ 35.6 µM)
MIC [29]: 2 µg/mL (≈ 9.12 µM)
MIC (Enterococcus faecalis [30]): > 125 µg/mL
MIC (Enterococcus faecalis [31]): > 125 µg/mL
MIC (Enterococcus faecium): > 125 µg/mL
MIC (Enterococcus): 2 µg/mL (≈ 9.12 µM)
MIC [32]: 2 µg/mL (≈ 9.12 µM)
Activity [35]: > 20%
